The values that follow come from ChEMBL document CHEMBL4325920, “Discovery of Clinical Candidate BMS-823778 as an Inhibitor of Human 11β-Hydroxysteroid Dehydrogenase Type 1 (11β-HSD-1)” (ACS Med Chem Lett, 2018).

Data set [1] concerns Mus musculus. In words: Ex vivo inhibition of 11beta-HSD1 in diet induced obese mouse adipose tissue assessed as reduction in conversion of dehydrocorticosterone to corticosterone administered via oral gavage pretreated for 3 hrs followed by dehydrocorticosterone addition by LC-MS analysis. It counts as functional.
Data set [2] addresses T1, hERG (KCNH2) (Homo sapiens, UniProt Q12809). As to the kind of experiment: Inhibition of human ERG at 10 uM by whole-cell patch clamp method relative to control. (In general: The patch-clamp technique gives a direct electrical read-out from membranes.)
For another data set, the target named is Cytochrome P450 2C19 (Homo sapiens, UniProt P33261). In words: Inhibition of human CYP2C19. The data set is classed as ADME.
A further data set concerns the target Cytochrome P450 2C9 (Homo sapiens, UniProt P11712). As to the kind of experiment: Inhibition of human CYP2C9. It counts as ADME.
Data set [3] in a line: Toxicity in cynomolgus monkey assessed as emesis up to 100 mg/kg, po administered as single dose. To be noted: in vivo. The data set is classed as organism-based, Macaca fascicularis.
A short description of data set [4]: Toxicity in mouse up to 100 mg/kg, po administered as single dose. It counts as organism-based. The following applies: in vivo.
For data set [5], the target named is T2, Nuclear receptor subfamily 1 group I member 2 (Homo sapiens, UniProt O75469).
T2 sequence (O75469 whole entry): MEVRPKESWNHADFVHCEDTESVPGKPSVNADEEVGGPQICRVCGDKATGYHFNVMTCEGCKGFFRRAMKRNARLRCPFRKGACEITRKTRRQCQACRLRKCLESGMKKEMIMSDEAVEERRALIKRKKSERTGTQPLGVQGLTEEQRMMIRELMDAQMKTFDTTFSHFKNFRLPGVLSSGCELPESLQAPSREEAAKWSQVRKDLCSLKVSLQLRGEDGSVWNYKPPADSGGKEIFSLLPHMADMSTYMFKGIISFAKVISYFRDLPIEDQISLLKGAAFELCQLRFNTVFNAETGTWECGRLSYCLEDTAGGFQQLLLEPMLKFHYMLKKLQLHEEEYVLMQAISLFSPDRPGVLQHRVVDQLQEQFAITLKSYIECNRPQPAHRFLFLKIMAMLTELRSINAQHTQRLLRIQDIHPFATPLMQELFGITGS
As to the kind of experiment: Activation of PXR (unknown origin). The data set is classed as ADME.

The nature of data set [6]: Oral bioavailability in cynomolgus monkey at 1.47 mg/kg by LC-MS/MS analysis. The data set is classed as ADME, organism-based, Macaca fascicularis. The following applies: in vivo. Summed up: (§1)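 Given orally as a homogenized suspension, to mouse and to cynomolgus monkey.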
In data set [7] the target is T1, hERG (KCNH2). In words: Inhibition of human ERG at 30 uM by whole-cell patch clamp method relative to control.
For data set [8], the system named is Mus musculus. As to the kind of experiment: In-vivo inhibition of 11beta-HSD1 in po dosed diet induced obese mouse assessed as reduction in conversion of dehydrocorticosterone to corticosterone pretreated for 30 to 60 mins followed by dehydrocorticosterone addition and measured after 30 to 120 mins by enzyme immunosorbent assay. It counts as functional.
Data set [9] in a line: Efflux ratio of permeability from basolateral to apical side over apical to basolateral side in human Caco2 cells at 3 uM. To be noted: caco-2, 3 µM. For orientation: Caco-2 monolayers are a common model of the intestinal barrier.
The nature of data set [10]: Stability in mouse microsomes assessed as parent compound remaining after 30 mins. The following applies: read-out: Stability. It counts as ADME, Microsome.
Data set [11] can be described thus: Total plasma clearance in Balb/C mouse at 5 mg/kg, iv by LC-MS/MS analysis. It counts as ADME, organism-based.
Data set [12] can be described thus: Selectivity ratio of ED50 for inhibition of 11beta-HSD1 in po dosed diet induced obese mouse to ED50 for inhibition of 11beta-HSD1 in po cynomolgus monkey. It counts as functional.
Data set [13] in a line: Volume of distribution at steady state in Balb/C mouse at 5 mg/kg, iv by LC-MS/MS analysis. The data set is classed as ADME, organism-based. The following applies: in vivo, read-out: Vdss.
Data set [14] is described as follows: Inhibition of recombinant cynomolgus monkey 11beta-HSD1 expressed in HEK293 cell microsomes using [3H]cortisone as substrate after 4 hrs by homogeneous immuno-radiometric scintillation proximity assay. Also on record: species or system Macaca fascicularis.
Data set [15] can be described thus: Permeability of the compound by PAMPA. To be noted: read-out: permeability. The data set is classed as ADME. On the technique in general: The PAMPA barrier holds no transporters, so it reflects passive diffusion.
The nature of data set [16]: Ratio of drug level in adipose tissue to plasma in diet induced obese mouse administered via oral gavage. It counts as ADME. The following applies: adipose tissue and plasma.
Data set [17] addresses 11-beta-hydroxysteroid dehydrogenase 1 (Mus musculus, UniProt P50172). As to the kind of experiment: Inhibition of recombinant mouse 11beta-HSD1 expressed in HEK293 cell microsomes using [3H]cortisone as substrate after 4 hrs by homogeneous immuno-radiometric scintillation proximity assay.
For another data set, the target named is Cytochrome P450 2D6 (Homo sapiens, UniProt P10635). In words: Inhibition of human CYP2D6. It counts as ADME.
Another data set deals with Cytochrome P450 3A4 (Homo sapiens, UniProt P08684). As to the kind of experiment: Inhibition of human CYP3A4. The data set is classed as ADME.
A short description of data set [18]: Stability in cynomolgus monkey microsomes assessed as parent compound remaining after 30 mins. To be noted: read-out: Stability. The data set is classed as ADME, Macaca fascicularis, Microsome.
Data set [19] is described as follows: Volume of distribution at steady state in cynomolgus monkey at 1 mg/kg, iv by LC-MS/MS analysis. The data set is classed as ADME, organism-based, Macaca fascicularis. The following applies: in vivo, read-out: Vdss.
Data set [20] is described as follows: Protein binding in human plasma. The following applies: read-out: PPB (converted). The data set is classed as ADME, cell-free.
Another data set deals with Cynomolgus monkey. In words: In-vivo inhibition of 11beta-HSD1 in po cynomolgus monkey assessed as reduction in conversion of dehydrocorticosterone to corticosterone pretreated for 30 to 60 mins followed by dehydrocorticosterone addition and measured after 30 to 120 mins by enzyme immunosorbent assay. The data set is classed as functional. To be noted: Macaca fascicularis.

Data set [21] is described as follows: Genotoxicity in Escherichia coli by SOS chromotest. It counts as toxicity.
A short description of data set [22]: Stability in rat microsomes assessed as parent compound remaining after 30 mins. It counts as ADME, Microsome. The following applies: read-out: Stability.
The nature of data set [23]: Protein binding in cynomolgus monkey plasma. The data set is classed as ADME, cell-free, Macaca fascicularis. To be noted: read-out: PPB (converted).
The nature of data set [24]: Oral bioavailability in Balb/C mouse at 10 mg/kg by LC-MS/MS analysis. It counts as ADME, organism-based. To be noted: in vivo. Summed up:
as §1

Data set [25] in a line: Genotoxicity in Salmonella typhimurium by Ames test. To be noted: salmonella enterica subsp. enterica serovar typhimurium. It counts as toxicity.
The subject of data set [26] is Mus musculus. As to the kind of experiment: Selectivity ratio of ED50 for inhibition of 11beta-HSD1 in po dosed diet induced obese mouse to ED50 for ex vivo inhibition of 11beta-HSD1 in diet induced obese mouse adipose tissue administered via oral gavage. It counts as functional.
Data set [27] deals with 11-beta-hydroxysteroid dehydrogenase 1 (Homo sapiens, UniProt P28845). In words: Inhibition of recombinant human 11beta-HSD1 expressed in HEK293 cell microsomes using [3H]cortisone as substrate after 4 hrs by homogeneous immuno-radiometric scintillation proximity assay. It counts as cell-based.
The nature of data set [28]: Total plasma clearance in cynomolgus monkey at 1 mg/kg, iv by LC-MS/MS analysis. It counts as ADME, organism-based, Macaca fascicularis.
Data set [29] can be described thus: Stability in human microsomes assessed as parent compound remaining after 30 mins. The data set is classed as ADME, Microsome. To be noted: read-out: Stability.
The nature of data set [30]: Ratio of drug level in liver to plasma in diet induced obese mouse administered via oral gavage. The following applies: liver and plasma. The data set is classed as ADME.
The next data set concerns the target T3, Cytochrome P450 1A2 (Homo sapiens, UniProt P05177).
T3 sequence (P05177 whole entry): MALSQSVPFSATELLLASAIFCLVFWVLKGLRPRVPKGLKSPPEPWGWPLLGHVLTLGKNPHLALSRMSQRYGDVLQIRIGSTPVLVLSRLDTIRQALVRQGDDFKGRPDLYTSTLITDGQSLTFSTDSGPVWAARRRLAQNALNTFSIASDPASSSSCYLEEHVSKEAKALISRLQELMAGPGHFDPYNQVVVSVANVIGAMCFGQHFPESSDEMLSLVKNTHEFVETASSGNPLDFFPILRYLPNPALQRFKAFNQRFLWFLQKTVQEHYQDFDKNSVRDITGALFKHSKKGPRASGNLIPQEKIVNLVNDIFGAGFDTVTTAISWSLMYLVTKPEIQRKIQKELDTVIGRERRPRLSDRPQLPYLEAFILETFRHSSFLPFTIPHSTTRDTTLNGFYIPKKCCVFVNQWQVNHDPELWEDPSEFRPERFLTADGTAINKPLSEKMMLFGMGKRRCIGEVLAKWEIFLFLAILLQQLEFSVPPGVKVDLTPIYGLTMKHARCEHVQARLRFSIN
In words: Inhibition of human CYP1A2. The data set is classed as ADME.

Data set [31] can be described thus: Protein binding in mouse plasma. It counts as ADME, cell-free. The following applies: read-out: PPB (converted).
A short description of data set [32]: Stability of the compound under high intensity light/UV light measured after 12 weeks using crystalline solid sample. To be noted: 2016 h. The data set is classed as physicochemical.
Data set [33] is described as follows: Aqueous solubility of the compound at pH 6.5 using crystalline sample. It counts as physicochemical.
A short description of data set [34]: Stability of the compound in solid state. It counts as physicochemical.
Data set [35] can be described thus: Stability of the compound in hydrolytic solution. It counts as physicochemical.
The nature of data set [36]: Stability of the compound in oxidative solution. The data set is classed as physicochemical.
The nature of data set [37]: Stability of the compound in aqueous buffer at pH 1.1 to pH 7.4 at 40 degC measured after 1 week. The data set is classed as physicochemical. To be noted: pH 1.1, 168 h.
The nature of data set [38]: Stability of the compound at 50 degC measured after 12 weeks using crystalline solid sample. The following applies: 2016 h. The data set is classed as physicochemical.
Data set [39] can be described thus: Aqueous solubility of the compound at pH 1 using crystalline sample. The data set is classed as physicochemical.

A word on the inhibition: it is the share of the control response that was lost under treatment. Broadly, the IC50 is the concentration that inhibits the measured activity by half. As a reminder, the EC50 is the concentration giving half of the maximal effect. What is called bioavailability is the share of a dose that reaches the circulation, judged against a reference dose that is usually intravenous. As usually defined, the clearance is a measure of how efficiently the substance is removed, as volume per time. Usually Ki stands for the dissociation constant of the complex between target and ligand, obtained from inhibition or displacement. As usually defined, the Kp is tissue or fluid exposure divided by exposure in the circulation. A word on the solubility (thermodynamic): it is solubility found after equilibrating the solid with the medium.

The structures appear in SMILES notation. A value given as a limit tells only on which side of the number the result lay.

T1 sequence (Q12809 whole entry): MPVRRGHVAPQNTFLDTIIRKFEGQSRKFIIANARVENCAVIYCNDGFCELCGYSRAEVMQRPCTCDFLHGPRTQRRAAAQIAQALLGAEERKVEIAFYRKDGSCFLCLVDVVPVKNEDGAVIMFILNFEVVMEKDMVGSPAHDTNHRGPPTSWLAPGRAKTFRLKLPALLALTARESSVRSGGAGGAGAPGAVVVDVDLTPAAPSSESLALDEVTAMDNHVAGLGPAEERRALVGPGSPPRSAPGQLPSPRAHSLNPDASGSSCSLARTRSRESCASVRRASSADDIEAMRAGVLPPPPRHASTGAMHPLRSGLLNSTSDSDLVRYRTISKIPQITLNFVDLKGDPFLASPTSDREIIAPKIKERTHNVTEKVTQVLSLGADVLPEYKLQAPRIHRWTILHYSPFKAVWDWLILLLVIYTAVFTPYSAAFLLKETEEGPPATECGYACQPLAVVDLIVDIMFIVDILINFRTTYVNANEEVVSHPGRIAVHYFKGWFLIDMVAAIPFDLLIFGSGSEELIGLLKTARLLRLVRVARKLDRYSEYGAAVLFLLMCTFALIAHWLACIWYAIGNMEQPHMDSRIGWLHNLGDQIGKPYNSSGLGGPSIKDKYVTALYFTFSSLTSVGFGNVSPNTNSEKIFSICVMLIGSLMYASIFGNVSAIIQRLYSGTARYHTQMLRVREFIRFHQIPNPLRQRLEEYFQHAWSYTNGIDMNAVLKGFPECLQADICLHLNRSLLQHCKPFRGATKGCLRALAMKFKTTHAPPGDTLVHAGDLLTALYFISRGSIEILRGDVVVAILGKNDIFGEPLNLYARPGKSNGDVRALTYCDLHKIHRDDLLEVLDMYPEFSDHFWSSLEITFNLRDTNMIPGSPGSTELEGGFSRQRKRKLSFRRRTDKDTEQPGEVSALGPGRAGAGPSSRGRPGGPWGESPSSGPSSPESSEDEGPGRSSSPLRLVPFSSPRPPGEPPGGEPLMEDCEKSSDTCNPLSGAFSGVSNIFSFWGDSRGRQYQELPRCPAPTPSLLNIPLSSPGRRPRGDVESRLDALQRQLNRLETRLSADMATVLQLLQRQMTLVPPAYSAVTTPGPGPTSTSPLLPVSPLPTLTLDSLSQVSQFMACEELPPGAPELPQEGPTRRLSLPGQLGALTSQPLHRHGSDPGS
Sequence of 11-beta-hydroxysteroid dehydrogenase 1 (Mus musculus, UniProt P50172) (P50172 whole entry): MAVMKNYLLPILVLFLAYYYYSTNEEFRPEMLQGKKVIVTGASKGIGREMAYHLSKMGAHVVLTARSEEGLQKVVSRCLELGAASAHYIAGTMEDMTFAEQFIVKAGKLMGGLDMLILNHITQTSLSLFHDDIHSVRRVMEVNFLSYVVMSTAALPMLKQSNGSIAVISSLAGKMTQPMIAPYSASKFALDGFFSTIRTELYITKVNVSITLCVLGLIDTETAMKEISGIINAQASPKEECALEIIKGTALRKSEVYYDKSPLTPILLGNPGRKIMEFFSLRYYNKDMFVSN
Sequence of Cytochrome P450 2C9 (P11712 whole entry): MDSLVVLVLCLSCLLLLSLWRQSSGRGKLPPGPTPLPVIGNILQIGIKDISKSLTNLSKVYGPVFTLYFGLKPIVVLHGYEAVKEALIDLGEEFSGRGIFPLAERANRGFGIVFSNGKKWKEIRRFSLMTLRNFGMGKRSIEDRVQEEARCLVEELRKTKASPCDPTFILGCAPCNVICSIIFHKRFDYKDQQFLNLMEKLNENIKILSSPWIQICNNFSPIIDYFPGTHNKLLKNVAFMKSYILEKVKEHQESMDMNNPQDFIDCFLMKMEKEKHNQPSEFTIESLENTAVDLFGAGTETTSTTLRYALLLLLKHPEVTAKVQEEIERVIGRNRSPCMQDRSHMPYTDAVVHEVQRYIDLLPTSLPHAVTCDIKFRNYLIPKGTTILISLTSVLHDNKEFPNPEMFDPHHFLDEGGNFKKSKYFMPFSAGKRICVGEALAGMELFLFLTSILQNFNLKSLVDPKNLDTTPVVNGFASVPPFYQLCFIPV
Sequence of Cytochrome P450 2C19 (P33261 whole entry): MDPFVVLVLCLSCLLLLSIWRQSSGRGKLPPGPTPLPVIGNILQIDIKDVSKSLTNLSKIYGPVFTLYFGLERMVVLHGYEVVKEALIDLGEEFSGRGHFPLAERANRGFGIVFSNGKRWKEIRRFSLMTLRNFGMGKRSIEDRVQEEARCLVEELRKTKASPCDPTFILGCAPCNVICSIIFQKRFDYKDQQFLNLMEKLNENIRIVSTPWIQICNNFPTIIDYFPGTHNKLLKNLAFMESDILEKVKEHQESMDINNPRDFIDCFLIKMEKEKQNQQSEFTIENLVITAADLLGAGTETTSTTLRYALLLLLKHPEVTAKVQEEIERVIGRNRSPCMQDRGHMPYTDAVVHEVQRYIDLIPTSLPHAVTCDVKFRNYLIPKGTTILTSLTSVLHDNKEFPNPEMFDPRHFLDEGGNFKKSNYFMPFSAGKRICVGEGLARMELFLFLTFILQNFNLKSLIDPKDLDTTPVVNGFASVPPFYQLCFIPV
Sequence of Cytochrome P450 2D6 (P10635 whole entry): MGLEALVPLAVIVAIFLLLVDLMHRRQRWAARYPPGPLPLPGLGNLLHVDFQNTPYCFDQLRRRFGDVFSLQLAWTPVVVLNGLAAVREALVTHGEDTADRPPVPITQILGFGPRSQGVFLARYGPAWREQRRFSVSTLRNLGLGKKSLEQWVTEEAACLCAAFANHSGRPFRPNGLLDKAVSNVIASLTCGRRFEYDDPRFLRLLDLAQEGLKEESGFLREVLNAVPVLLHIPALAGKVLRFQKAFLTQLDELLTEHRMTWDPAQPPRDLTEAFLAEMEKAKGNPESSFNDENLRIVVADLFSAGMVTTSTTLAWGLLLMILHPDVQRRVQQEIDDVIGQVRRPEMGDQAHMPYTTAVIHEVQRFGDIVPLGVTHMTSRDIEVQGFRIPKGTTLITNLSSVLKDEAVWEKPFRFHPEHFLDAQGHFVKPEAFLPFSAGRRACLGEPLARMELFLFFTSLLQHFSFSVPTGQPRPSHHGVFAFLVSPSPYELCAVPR
Sequence of 11-beta-hydroxysteroid dehydrogenase 1 (Homo sapiens, UniProt P28845) (P28845 whole entry): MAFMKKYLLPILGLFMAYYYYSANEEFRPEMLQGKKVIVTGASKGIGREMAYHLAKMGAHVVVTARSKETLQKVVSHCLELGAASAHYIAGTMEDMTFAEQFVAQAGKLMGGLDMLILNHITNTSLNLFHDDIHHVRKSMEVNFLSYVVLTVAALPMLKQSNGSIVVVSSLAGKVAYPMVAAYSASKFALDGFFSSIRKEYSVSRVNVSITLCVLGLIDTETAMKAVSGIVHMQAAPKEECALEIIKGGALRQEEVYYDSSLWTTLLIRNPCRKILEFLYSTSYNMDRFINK
Sequence of Cytochrome P450 3A4 (P08684 whole entry): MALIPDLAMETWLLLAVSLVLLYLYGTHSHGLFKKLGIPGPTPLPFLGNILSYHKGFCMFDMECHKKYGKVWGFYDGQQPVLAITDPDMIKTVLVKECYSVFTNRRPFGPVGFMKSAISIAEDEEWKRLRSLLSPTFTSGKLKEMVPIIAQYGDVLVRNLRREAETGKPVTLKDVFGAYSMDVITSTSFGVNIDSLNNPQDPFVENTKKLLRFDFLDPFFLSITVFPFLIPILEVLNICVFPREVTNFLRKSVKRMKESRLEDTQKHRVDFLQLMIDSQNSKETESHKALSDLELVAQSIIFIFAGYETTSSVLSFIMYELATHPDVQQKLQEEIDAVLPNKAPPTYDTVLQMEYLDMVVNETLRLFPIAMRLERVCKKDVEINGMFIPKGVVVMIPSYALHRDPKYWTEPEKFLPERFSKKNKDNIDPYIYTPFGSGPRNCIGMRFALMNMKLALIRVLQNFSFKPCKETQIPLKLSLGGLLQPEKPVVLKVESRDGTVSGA

In the case of `CC(C)(O)c1cccn2c(C3(c4ccc(Cl)cc4)CC3)nnc12` [BMS-823778 FREE BASE], the ED50 stood at 5.2 mg/kg in the data set with Mus musculus [1], 34 mg/kg in the data set on Mus musculus [8] and 0.6 mg/kg in the data set with Cynomolgus monkey. The compound also registered an inhibition at 10 µM against hERG (KCNH2) [2] of 19.8%. For the same compound, the IC50 was over 30000 nM on Cytochrome P450 2C19; over 30000 nM at Cytochrome P450 2C9; 600 nM in [17]; over 30000 nM against Cytochrome P450 2D6; over 30000 nM at Cytochrome P450 3A4; over 30000 nM on Cytochrome P450 1A2. In addition, the Activity result is “Toxic” in data set [3], “Non-Toxic” in [4], “Non-Toxic” in data set [21] and “Non-Toxic” in [25]. Moreover, the concentration giving a half-maximal response (EC50) in data set [5] was over 50000 nM. The results for the bioavailability in data set [6] and in data set [24] were 100% and 44%, respectively. The compound also showed an inhibition at 30 µM against hERG (KCNH2) [7] of 31.2%. The Ratio in data set [9] is under 2. The remaining at 0.5 h in [10], in [18], in [22] and in data set [29] was 96 to 100% throughout. Besides, the results for the clearance in data set [11] and in [28] were 2.3 mL/min/kg and 1.2 mL/min/kg, respectively. The “Ratio ED50” value is 57 in data set [12] and 6.5 in the data set with Mus musculus [26]. The Vd was determined as 1.2 L/kg in [13] and 2.3 L/kg in data set [19]. Moreover, the inhibition constant (Ki) in [14] turned out to be 7 nM; in data set [17] it was 380 nM; in data set [27] it was 0.9 nM. Further, in data set [15], the Papp is over 50 ×10⁻⁶ cm/s. Also, the Kp in data set [16] is 2.5; in [30], 3.5. Besides, the fraction unbound in data set [20] is 0.15; in data set [23] it was 0.16; in data set [31], 0.13.
Take `CC(C)(O)c1cccn2c(C3(c4ccc(Cl)cc4)CC3)nnc12.Cl` [BMS-823778]: the Stability result in [32], in data set [34], in data set [35], in data set [36], in data set [37] and in data set [38] was “Stable” throughout. Also, the thermodynamic solubility is 0.5 mg/mL in data set [33] and 220 mg/mL in [39].
